# In the library only some 4.6% were active in any assay of this set; here they are far more common.
# Rtt109 HAT inh: C. albicans Rtt109 histone acetyltransferase inhibition; Q5AAJ8; inhibition, % at 34.9 µM; purified Rtt109/Vps75, ThioGlo CoA-SH fluorescence, 4 h; 330,000 tested, 0.16% active; AID 540336;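 active = inhibition of at least 50% in every replicate; inconclusive = best replicate reaches 50% inhibition but some replicates fall short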
# Target sequence (Q5AAJ8 whole entry, looked up): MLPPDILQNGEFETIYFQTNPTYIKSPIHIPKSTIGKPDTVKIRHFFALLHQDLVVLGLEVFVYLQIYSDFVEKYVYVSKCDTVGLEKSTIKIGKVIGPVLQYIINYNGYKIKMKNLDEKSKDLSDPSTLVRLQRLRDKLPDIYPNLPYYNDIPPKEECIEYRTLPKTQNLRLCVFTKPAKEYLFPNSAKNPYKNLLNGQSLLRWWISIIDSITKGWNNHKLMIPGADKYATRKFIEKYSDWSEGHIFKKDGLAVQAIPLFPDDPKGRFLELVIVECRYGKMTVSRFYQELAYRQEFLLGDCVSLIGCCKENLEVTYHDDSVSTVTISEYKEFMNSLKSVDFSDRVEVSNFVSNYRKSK
# HDAC3 inhib: human HDAC3 inhibition; O15379; recombinant HDAC3, fluorogenic peptide/trypsin coupled, fluorescence; inhibition, % at 8.3 µM; 320,000 tested, 0.15% active; AID 2718; in the data active = inhibition above about 26%, passing the limit was not always enough; inconclusive = no clear call, values can overlap the other calls
# FAS-TE inh: inhibitors of human fatty acid synthase thioesterase domain. P49327. recombinant FAS-TE, OMFH fluorogenic substrate, fluorescence endpoint. inhibition, % at 15 µM. 360,000 tested, 0.67% active. AID 602261;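 active = compounds whose normalised, plate-corrected inhibition of enzyme fluorescence in the single-dose primary screen is 50% or more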
# ALR H2O2 inh: human ALR oxidase inhibition via reduced H2O2 | inhibition, % (no concentration beside the values) | P55789 | purified ALR, DTT oxidation, H2O2 HRP-luminol luminescence | 290,000 tested, 3.8% active;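 active = mean replicate inhibition above about 79%, with every replicate also reaching it, limit read from the data; inconclusive = only one of the two criteria met; inactive = mean below limit and not every replicate reaching it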
# UCH37 inh: inhibitors of human deubiquitinating enzyme UCH37 | AID 588478 | purified proteasome/UCH37, Ub-AMC cleavage fluorescence | Q9Y5K5 | 330,000 tested, 0.33% active | inhibition, % (concentration not given with the values);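 active = mean inhibition over replicate wells above about 20%, limit read from the data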
#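 Signal – fluorescence, ex 355 nm, em 460 nm · System – Proteasome-bound UCH37 · Input – 0.15 nM proteasome as dispensed · Timing – 30 min preincubation with enzyme, 25 min cleavage at room temperature · Read-out basis – percent inhibition of cleavage signal versus uninhibited and no-proteasome wells · Medium – Tris-HCl pH 7.4 with ATP-MgCl2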
# M18AAP inhibitor: PfM18AAP enzyme inhibition. recombinant PfM18AAP, H-Glu-NHMec fluorogenic cleavage. inhibition, % at 7.35 µM. 290,000 tested, 1.2% active;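 active = inhibition above the campaign mean inhibition over all tested compounds plus 3 SD, cut at about 28% in these data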
# Numbers stand for hits; n = inactive; u = inconclusive; x = no result shown.
SMILES,Rtt109 HAT inh,HDAC3 inhib,FAS-TE inh,ALR H2O2 inh,UCH37 inh,M18AAP inhibitor
c1ccc(Nc2cccc(Nc3ccccc3)c2)cc1,n,n,n,98,n,n
Cc1ccc(-c2nc(=S)c3c(n2Cc2ccco2)CCCC3)cc1,n,x,n,x,n,n
COc1cc(/C=C(\C#N)C(=O)N2CCc3ccccc32)ccc1O,n,n,n,99.8,n,n
Cc1ccc(-c2nc(CS(=O)CC(=O)NCCN3CCCCCC3)c(C)o2)cc1 (centres undefined),n,n,n,98,n,n
Cc1ccc(-n2c(SCC(=O)Nc3ccc(Cl)cc3)nc(O)cc2=O)cc1,n,n,n,93.8,n,n
CSC(=NC#N)N1CCN(c2cccc(Cl)c2)CC1,n,n,n,93.7,n,n
CCCCN1C2=NCCCN2c2ccccc21,n,n,n,n,n,n
CNC(=S)N(CCc1c(C)[nH]c2ccccc12)Cc1cccnc1,n,x,n,100,n,n
O=C(CSc1nc2ccccc2c(=O)n1CCCN1CCOCC1)Nc1cccc(S(=O)(=O)N2CCCCCC2)c1,n,n,n,n,n,n
COc1cc(CNc2ccc(N3CCCC3)cc2)cc(Cl)c1OC,n,n,n,n,n,n
S=c1[nH]nc(C2CCCCC2)n1N=Cc1cccc(Cl)c1Cl,x,x,x,x,n,x
CCOc1ccc(S(=O)(=O)n2nc(C)c(S(=O)(=O)N3CCOCC3)c2C)cc1,n,n,n,n,n,n
CCCCC(=O)Nc1cccc(NC(=O)c2cccc([N+](=O)[O-])c2)c1,n,n,n,n,n,n
O=C(CSc1nc2ccccc2s1)N1CCN(C(=O)c2ccco2)CC1,n,n,n,99,n,n
CCCn1c(Cc2ccccc2)n[nH]c1=S,n,n,n,n,n,n
O=C(NNC(=S)NC(=O)c1cccc([N+](=O)[O-])c1)c1ccc(O)cc1,x,n,n,88.2,n,n
N/C(=N\O)c1ccccc1N1CCCCC1,n,n,n,89.9,x,n
NS(=O)(=O)c1ccc(NS(=O)(=O)c2cccs2)cc1,n,n,n,n,n,n
CCOC(=O)c1ccc2nc(C)c(CC)c(Cl)c2c1,n,n,n,n,n,n
Cc1ccc(S(=O)(=O)NNc2ccccc2)cc1,n,n,n,100.5,n,n
Cc1ccc(-c2nc(CSCC(=O)N3CCN(c4ccccn4)CC3)c(C)o2)cc1,n,n,n,99,n,n
O=c1c(=Cc2ccc(O)cc2)sc2nc(-c3ccccc3)c(-c3ccccc3)n12,x,x,x,x,n,x
COc1ccccc1N1C(=O)CC(Nc2ccc(N3CCOCC3)cc2)C1=O (centres undefined),n,n,n,99.5,n,n
CCOC(=O)N1CCC(NC(=O)CS(=O)Cc2nc(-c3ccc(C)cc3)oc2C)CC1 (centres undefined),n,n,n,99,n,n
CC1=C/C(=N\OC(=O)/C=C/c2ccccc2)C(C)=CC1=O,n,n,n,94.8,x,n
SMILES,Rtt109 HAT inh,HDAC3 inhib,FAS-TE inh,ALR H2O2 inh,UCH37 inh,M18AAP inhibitor
O=C(CSCc1cnn(-c2ccccc2)c1-n1cccc1)NCc1ccccn1,n,n,n,81,n,n
COc1ccc(/C=N/n2c(COc3ccccc3)n[nH]c2=S)cc1OC,n,n,n,x,x,30
COc1ccccc1N(C)S(=O)(=O)c1ccc(C(=O)Nc2nc(C)c(C(C)=O)s2)cc1,n,x,n,x,n,x
O=C(NN1C(=O)/C(=C/c2ccc(O)c([N+](=O)[O-])c2)SC1=S)c1ccccc1Cl,n,n,n,n,24,n
COc1ccc(OC)c(-c2cc(C(=O)NN=C(C)c3cccnc3)c3ccccc3n2)c1,x,x,x,x,n,x
CC(Cc1ccccc1)=NNC(=O)CCCC(=O)NN=C(C)Cc1ccccc1,x,x,x,x,n,x
Cc1[nH]c2ccccc2c1C=NNC(=O)CNC(=O)Cc1ccccc1,x,x,x,x,n,x
CCc1ccc(-c2nc(CSCC(=O)N3CCN(c4ccccn4)CC3)c(C)o2)cc1,n,n,n,85,n,n
CCCn1c(CCNc2nc(-c3ccc(Cl)c([N+](=O)[O-])c3)cs2)nc2cc(Cl)c(Cl)cc21,n,n,n,n,n,n
Cc1ccc(N2CCC(N3CCN(C)C(CCO)C3)CC2)cc1 (centres undefined),n,n,n,99,n,n
O=C(NN=Cc1ccc([N+](=O)[O-])cc1)c1cc(-c2ccc3c(c2)OCO3)n[nH]1,x,x,x,x,n,x
C1CCc2nc3c(nc2C1)CCCC3,n,n,n,n,n,n
Cc1ccsc1C=NNC(=O)CNC(=O)c1ccco1,x,x,x,x,n,x
COc1cc(/C=C2/C(=N)N3C(=NC2=O)SN=C3S(C)(=O)=O)ccc1OC(=O)c1ccco1,n,n,n,n,n,n
Oc1ccc(C=NNc2ccccc2)cc1,x,x,x,x,n,x
COc1cc(/C=C(\C#N)C(=O)NCC2CCCO2)ccc1OCC(=O)O (centres undefined),n,n,n,n,n,n
CCCCc1c(C)nc2ccc(C(=O)OCC)cc2c1Cl,n,n,n,97,n,n
CC(=O)NCCc1nc2ccccc2n1Cc1ccccc1,n,n,n,n,n,n
